Laboratory results as given in the EternaBench riboswitch data.

System: MS2 coat protein
Assay: apparent Kd, MS2 coat protein; higher = weaker binding; RNA-MaP array; FMN 200 µM where present
Method in brief: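 The apparent Kd is reported as the median of filtered per-cluster binding-curve fits. To get these curves, designs transcribed by stalled E. coli RNA polymerase on Illumina sequencing-chip clusters were titrated with SNAP-549-labelled MS2 coat protein from 0.7 or 1.5 nM, doubling to 3 µM. Titrations were run without and then with constant ligand in 100 mM Tris-HCl pH 7.5, 80 mM KCl, 4 mM MgCl2, BSA, DTT, yeast tRNA and Tween-20, and green signal was normalised to red-channel RNA signal and control-cluster median Fmax.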

[1] = designed as: ON switch for flavin mononucleotide, no ligand
[2] = ligand present: flavin mononucleotide, designed as: ON switch for flavin mononucleotide
[3] = designed as: OFF switch for flavin mononucleotide, no ligand
[4] = ligand present: flavin mononucleotide, designed as: OFF switch for flavin mononucleotide

UGGUCCUAGGGAGGAUAUGGGAAGAUACAUGAGGAUCACCCAUGUUUAAGAAUGCCGAGAGGCAACUAGAAGGCCCUAGUACCU
apparent Kd [1]: 439 nM | apparent Kd [2]: 20.6 nM

CUGCUCCGUGUAGGAUAUGCAUACAACCAAUAUGCAGAAGGACAUGAGGAUCACCCAUGUAUGUUAUUAUCACGUGAAGCGUCC
apparent Kd [3]: 22.6 nM | apparent Kd [4]: 42.9 nM

AAUCGGGAGCAGAAGGCAUGUAAUAAGACAUGAGGAUCACCCAUGUAGUUAAGGCGAAAGCCGCAUGAGGAUAUGCUCCCGUAA
apparent Kd [1]: 5.26 nM | apparent Kd [2]: 4.99 nM

CGCUCUAUAUAUUUGGCAAGUAUCAGAAGGCGUUACAUGAGGAUCACCCAUGUUUUGAAUAGUAACGAGGAUAUGAUAUGAGCG
apparent Kd [3]: 22 nM | apparent Kd [4]: 24.2 nM

GCUGCGCGAGGAUAUGCGGUUCGGGCGGUGGCCGCUGGCGGACAUGAGGAUCACCCAUGUAGAAGGCGUGCGGG
apparent Kd [3]: 22.5 nM | apparent Kd [4]: 23.2 nM

UUUUAACAUGAGGAUCACCCAUGUGAGGAUAUCGAAAUUUAUAUUAAUAUUAAUUUAACGAGAAGGCACAUUUU
apparent Kd [3]: 101 nM | apparent Kd [4]: 93.7 nM

GUGACUUAUAGAGGAUAUUGACAUGAGGAUCACCCAUGUAUUUGGGAGUGUUCACUGAAUUCUUACGAGAAGGCUAUAAGACAC
apparent Kd [3]: 229 nM | apparent Kd [4]: 224 nM

ACAGGUGCAGGAUAUACAAUCGUGCUUCGGCACGUAAGAUCACAUGAGGAUCACCCAUGUAGAAGGGCACCUGU
apparent Kd [3]: 44.9 nM | apparent Kd [4]: 447 nM

AAACCGCUAGGAUAUACGAAAUAAAACUCUGUACUUGAGGUACAUGAGGAUCACCCAUGUAGAAGGAGCUCGGA
apparent Kd [3]: 119 nM | apparent Kd [4]: 229 nM

AUCCGGAAUGUUAGGAUAUCUUGGCGCCUGUGCUUGGAGAAGGGACAUGAGGAUCACCCAUGUCCUCUCGGAAA
apparent Kd [3]: 13.1 nM | apparent Kd [4]: 14.9 nM

UUCAGCUCGUGAGGAUAUACAUGUGCUGGAAACAGCAUUAUAUUUUUCACAUGAGGAUCACCCAUGUAGAAGGCACGAGCUGAG
apparent Kd [3]: 15.7 nM | apparent Kd [4]: 27.3 nM

CCCUACGUUUCGUAGCAGUGUCAUCGAGAAGGCCCUGACAUGAGGAUCACCCAUGUUGUUACAUGGGAGGAUAUCGAUGAUCCC
apparent Kd [1]: 18.6 nM | apparent Kd [2]: 5.47 nM

GUUGUUUCUGAGGAUAUUAUUUUUUUCGAUUGAUAAGAAGGCAGUACAUGAGGAUCACCCAUGUGGGUUGUCUG
apparent Kd [3]: 37.2 nM | apparent Kd [4]: 150 nM

AUUUGACACGUAGGAUAUCGCUCAAAUUUAACACGAGAAGGACGAACAUGAGGAUCACCCAUGUAACAUGGAGUAGUUUAUUUG
apparent Kd [3]: 76.6 nM | apparent Kd [4]: 111 nM

CGUAUCGAAGAAGGAUAUCGCAACGACAGCUAGGGCUAUUCUCAACAUGAGGAUCACCCAUGUUGCGAGAAGGUCUGCUAUGCG
apparent Kd [3]: 27.9 nM | apparent Kd [4]: 50.5 nM

UUGGACGUCGUAGGAUAUGUAGGAUAUUCCUACAUGAGGAUCACCCAUGUUGACAUGGAAGAAGGACAGAAGGUCGAUGUCCAU
apparent Kd [1]: 602 nM | apparent Kd [2]: 9.86 nM

UUAUGAGAGCAGGAUAUCUUAUUUUUUUUUUAUGGAGAAGGGCUCACAUGAGGAUCACCCAUGUGGUCCUAGAU
apparent Kd [3]: 27.9 nM | apparent Kd [4]: 54.4 nM

GCCAGGAUGUAAGGAUAUGCUGAGGAUAACUCAGCAGAAGGUACAUGAGGAUCACCCAUGUAAACCUAUAAUAAAUAACCUGGC
apparent Kd [3]: 11 nM | apparent Kd [4]: 15.4 nM

AUAAAACGAGGAUAUGCUGGGCUUCUGUGAUGCAUAUGCUCACAUGAGGAUCACCCAUGUAGAAGGUGUAAAAU
apparent Kd [3]: 278 nM | apparent Kd [4]: 289 nM

GUGGUUGUCGUAGGAUAUGUAGGAUAUUCCUACAUGAGGAUCACCCAUGUUCGCAUGGAAGAAGGACAGAAGGACGAUGACCAU
apparent Kd [1]: 1020 nM | apparent Kd [2]: 10.7 nM

AAAUUUAACGAAGGAUAUGCUUACAUGAGGAUCACCCAUGUGUGCCUUGUGUUGCUGAUUAGGUUGCAGAAGGUCGUAUACAUA
apparent Kd [3]: 124 nM | apparent Kd [4]: 684 nM

CUUAUGUGAGGAUAUGGUGUUGGCCACAGGAAAAAGAUUCUCCAGAAGGCACAUGAGGAUCACCCAUGUAGUGA
apparent Kd [3]: 51.3 nM | apparent Kd [4]: 120 nM

GCCAUCGCAUGAGGAUAUGCUCCCGUUUCGGGAGCAGAAGGCAUGUCACAAGACAUGAGGAUCACCCAUGUAGAUAAGAUGGCA
apparent Kd [1]: 257 nM | apparent Kd [2]: 9.49 nM

GGGCGUGAAGGAUAUACAUGAGGAUCACCCAUGUGGGAGGAGAAUGGUGAGGAGGCUGGUAGAAGGUCAGGAGG
apparent Kd [3]: 47.9 nM | apparent Kd [4]: 45.8 nM

UUGCAGUGCGGGUAGGAUAUGUAGGGUGGUACAUGAGGAUCACCCAUGUGUCCACCCUUCUUCCGGCAGAAGGGCCUGUCACUGC
apparent Kd [1]: 15.2 nM | apparent Kd [2]: 13.5 nM

CCAUGACAAAGUCAUGGAUAACGAACAUGAGGAUCACCCAUGUAGGAUAUGCUACUCAAAGAGUAGCAGAAGGACAUGUGCCUU
apparent Kd [3]: 36.1 nM | apparent Kd [4]: 263 nM

GAAGCAUGCAUUAACAUGAGGAUCACCCAUGUGAAAACACGUGAGGAUAUUGAUCUGAAGAAGAUCGAGAAGGCACCGUGCUAA
apparent Kd [1]: 14.1 nM | apparent Kd [2]: 9.11 nM
